Laboratory results published in ChEMBL document CHEMBL1125245, “Quinolone antibacterials: preparation and activity of bridged bicyclic analogues of the C7-piperazine” (J Med Chem, 1991).

Test system: not listed separately
Assay: Compound evaluated in vitro against five gram-negative bacterial strains and geometric means of the minimum inhibitory concentrations (MIC) reported.
Assay type: functional
Design: unit not given here
Settings: not given
How it was run: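 Geometric mean MIC across five Gram-negative strains (E. coli H560, E. coli Vogel, Enterobacter cloacae MA 2646, Klebsiella pneumoniae MGH-2, Proteus rettgeri M1771). Mean taken as antilog of the averaged log MIC values.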

| Structure (SMILES) | MIC |
| --- | --- |
| Nc1c(F)c(N2CCNCC2)c(F)c2c1c(=O)c(C(=O)O)cn2C1CC1 | 0.02 |
| Nc1c(F)c(N2CC3CCCC2CN3)c(F)c2c1c(=O)c(C(=O)O)cn2C1CC1 (stereo not drawn) | 0.04 |
| N[C@H]1C[C@H]2CC[C@@H](C1)N2c1c(F)cc2c(=O)c(C(=O)O)cn(C3CC3)c2c1F | 0.05 |
| CCN[C@H]1C[C@H]2CC[C@@H](C1)N2c1nc2c(cc1F)c(=O)c(C(=O)O)cn2C1CC1 | 0.46 |
| Nc1c(F)c(N2CCN3CCC2C3)c(F)c2c1c(=O)c(C(=O)O)cn2C1CC1 (stereo not drawn) | 0.03 |
| CN1CC2CCC1CN2c1nc2c(cc1F)c(=O)c(C(=O)O)cn2C1CC1 (stereo not drawn) | 0.1 |
| O=C(O)c1cn(C2CC2)c2cc(N3CC4CCC3CN4)c(F)cc2c1=O (stereo not drawn) | 0.08 |
| CCN[C@@H]1C[C@H]2CC[C@@H](C1)N2c1c(F)cc2c(=O)c(C(=O)O)cn(C3CC3)c2c1F | 0.61 |
| O=C(O)c1cn(C2CC2)c2cc(N3CCNCC3)c(F)cc2c1=O [CIPROFLOXACIN] | 0.06 |
| CCN[C@H]1C[C@H]2CC[C@@H](C1)N2c1cc2c(cc1F)c(=O)c(C(=O)O)cn2C1CC1.F | 2.76 |

Test system: Escherichia coli
Assay: In vivo protection against gram-negative Escherichia coli vogel in mouse after oral administration.
Settings: read-out: PD50

| Structure (SMILES) | ED50 [mg/kg] |
| --- | --- |
| Nc1c(F)c(N2CCNCC2)c(F)c2c1c(=O)c(C(=O)O)cn2C1CC1 | 0.8 |
| Nc1c(F)c(N2CC3CCCC2CN3)c(F)c2c1c(=O)c(C(=O)O)cn2C1CC1 (stereo not drawn) | 4.8 |
| N[C@H]1C[C@H]2CC[C@@H](C1)N2c1c(F)cc2c(=O)c(C(=O)O)cn(C3CC3)c2c1F | 1.8 |
| CCN[C@H]1C[C@H]2CC[C@@H](C1)N2c1nc2c(cc1F)c(=O)c(C(=O)O)cn2C1CC1 | 2.8 |
| Nc1c(F)c(N2CCN3CCC2C3)c(F)c2c1c(=O)c(C(=O)O)cn2C1CC1 (stereo not drawn) | 0.6 |
| CN1CC2CCC1CN2c1nc2c(cc1F)c(=O)c(C(=O)O)cn2C1CC1 (stereo not drawn) | 1.4 |
| O=C(O)c1cn(C2CC2)c2cc(N3CC4CCC3CN4)c(F)cc2c1=O (stereo not drawn) | 5.5 |
| CCN[C@@H]1C[C@H]2CC[C@@H](C1)N2c1c(F)cc2c(=O)c(C(=O)O)cn(C3CC3)c2c1F | 5.8 |
| O=C(O)c1cn(C2CC2)c2cc(N3CCNCC3)c(F)cc2c1=O [CIPROFLOXACIN] | 1.2 |

Target: DNA gyrase (Escherichia coli, UniProt P0AES4+P0AES6)
Assay: Compound evaluated in vitro for the ability to inhibit gyrase.
Assay type: protein-complex assay
Settings: read-out: I50 (converted)
How it was run: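 DNA gyrase isolated from Escherichia coli H560 cells; inhibition given as I50.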

| Structure (SMILES) | IC50 [µM] |
| --- | --- |
| Nc1c(F)c(N2CC3CCCC2CN3)c(F)c2c1c(=O)c(C(=O)O)cn2C1CC1 (stereo not drawn) | 2.23 |
| N[C@H]1C[C@H]2CC[C@@H](C1)N2c1c(F)cc2c(=O)c(C(=O)O)cn(C3CC3)c2c1F | 9.76 |
| CCN[C@H]1C[C@H]2CC[C@@H](C1)N2c1nc2c(cc1F)c(=O)c(C(=O)O)cn2C1CC1 | 15.7 |
| Nc1c(F)c(N2CCN3CCC2C3)c(F)c2c1c(=O)c(C(=O)O)cn2C1CC1 (stereo not drawn) | 14.1 |
| CN1CC2CCC1CN2c1nc2c(cc1F)c(=O)c(C(=O)O)cn2C1CC1 (stereo not drawn) | 14.8 |
| O=C(O)c1cn(C2CC2)c2cc(N3CC4CCC3CN4)c(F)cc2c1=O (stereo not drawn) | 4.2 |
| CCN[C@@H]1C[C@H]2CC[C@@H](C1)N2c1c(F)cc2c(=O)c(C(=O)O)cn(C3CC3)c2c1F | 9.1 |
| CCN[C@H]1C[C@H]2CC[C@@H](C1)N2c1cc2c(cc1F)c(=O)c(C(=O)O)cn2C1CC1.F | 41.7 |

Test system: Streptococcus pneumoniae
Assay: In vivo protection against gram-positive Streptococcus pneumonia (SV-1) in mouse after oral administration.
Assay type: functional
Settings: read-out: PD50

| Structure (SMILES) | ED50 [mg/kg] |
| --- | --- |
| Nc1c(F)c(N2CCNCC2)c(F)c2c1c(=O)c(C(=O)O)cn2C1CC1 | 31 |
| Nc1c(F)c(N2CC3CCCC2CN3)c(F)c2c1c(=O)c(C(=O)O)cn2C1CC1 (stereo not drawn) | 35 |
| N[C@H]1C[C@H]2CC[C@@H](C1)N2c1c(F)cc2c(=O)c(C(=O)O)cn(C3CC3)c2c1F | 8.5 |
| CCN[C@H]1C[C@H]2CC[C@@H](C1)N2c1nc2c(cc1F)c(=O)c(C(=O)O)cn2C1CC1 | 23 |
| O=C(O)c1cn(C2CC2)c2cc(N3CC4CCC3CN4)c(F)cc2c1=O (stereo not drawn) | > 100 |
| O=C(O)c1cn(C2CC2)c2cc(N3CCNCC3)c(F)cc2c1=O [CIPROFLOXACIN] | > 100 |

Test system: Streptococcus pneumoniae
Assay: In vivo protection against gram-positive Streptococcus pneumonia (SV-1) in mouse after subcutaneous administration
Assay type: functional
Settings: sc, read-out: PD50

| Structure (SMILES) | ED50 [mg/kg] |
| --- | --- |
| Nc1c(F)c(N2CCNCC2)c(F)c2c1c(=O)c(C(=O)O)cn2C1CC1 | 23 |
| Nc1c(F)c(N2CC3CCCC2CN3)c(F)c2c1c(=O)c(C(=O)O)cn2C1CC1 (stereo not drawn) | 6.3 |
| N[C@H]1C[C@H]2CC[C@@H](C1)N2c1c(F)cc2c(=O)c(C(=O)O)cn(C3CC3)c2c1F | 3.1 |
| CCN[C@H]1C[C@H]2CC[C@@H](C1)N2c1nc2c(cc1F)c(=O)c(C(=O)O)cn2C1CC1 | 16 |
| O=C(O)c1cn(C2CC2)c2cc(N3CC4CCC3CN4)c(F)cc2c1=O (stereo not drawn) | 24 |
| O=C(O)c1cn(C2CC2)c2cc(N3CCNCC3)c(F)cc2c1=O [CIPROFLOXACIN] | 29 |

Test system: not listed separately
Assay: Compound evaluated in vitro against five gram-positive bacterial strains and geometric means of the minimum inhibitory concentrations (MIC) reported.
Assay type: functional
Design: unit not given here
Settings: not given
How it was run: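 Geometric mean MIC across five Gram-positive strains, taken as antilog of the averaged log MIC values.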

| Structure (SMILES) | MIC |
| --- | --- |
| Nc1c(F)c(N2CCNCC2)c(F)c2c1c(=O)c(C(=O)O)cn2C1CC1 | 0.05 |
| Nc1c(F)c(N2CC3CCCC2CN3)c(F)c2c1c(=O)c(C(=O)O)cn2C1CC1 (stereo not drawn) | 0.03 |
| N[C@H]1C[C@H]2CC[C@@H](C1)N2c1c(F)cc2c(=O)c(C(=O)O)cn(C3CC3)c2c1F | 0.03 |
| CCN[C@H]1C[C@H]2CC[C@@H](C1)N2c1nc2c(cc1F)c(=O)c(C(=O)O)cn2C1CC1 | 0.26 |
| Nc1c(F)c(N2CCN3CCC2C3)c(F)c2c1c(=O)c(C(=O)O)cn2C1CC1 (stereo not drawn) | 0.08 |
| CN1CC2CCC1CN2c1nc2c(cc1F)c(=O)c(C(=O)O)cn2C1CC1 (stereo not drawn) | 0.26 |
| O=C(O)c1cn(C2CC2)c2cc(N3CC4CCC3CN4)c(F)cc2c1=O (stereo not drawn) | 0.1 |
| CCN[C@@H]1C[C@H]2CC[C@@H](C1)N2c1c(F)cc2c(=O)c(C(=O)O)cn(C3CC3)c2c1F | 0.17 |
| O=C(O)c1cn(C2CC2)c2cc(N3CCNCC3)c(F)cc2c1=O [CIPROFLOXACIN] | 0.91 |
| CCN[C@H]1C[C@H]2CC[C@@H](C1)N2c1cc2c(cc1F)c(=O)c(C(=O)O)cn2C1CC1.F | 1.81 |

Test system: Escherichia coli
Assay: In vivo protection against gram-negative Escherichia coli vogel in mouse after subcutaneous administration
Settings: sc, read-out: PD50

| Structure (SMILES) | ED50 [mg/kg] |
| --- | --- |
| Nc1c(F)c(N2CCNCC2)c(F)c2c1c(=O)c(C(=O)O)cn2C1CC1 | 0.2 |
| Nc1c(F)c(N2CC3CCCC2CN3)c(F)c2c1c(=O)c(C(=O)O)cn2C1CC1 (stereo not drawn) | 0.7 |
| N[C@H]1C[C@H]2CC[C@@H](C1)N2c1c(F)cc2c(=O)c(C(=O)O)cn(C3CC3)c2c1F | 0.75 |
| CCN[C@H]1C[C@H]2CC[C@@H](C1)N2c1nc2c(cc1F)c(=O)c(C(=O)O)cn2C1CC1 | 2.8 |
| Nc1c(F)c(N2CCN3CCC2C3)c(F)c2c1c(=O)c(C(=O)O)cn2C1CC1 (stereo not drawn) | 0.2 |
| CN1CC2CCC1CN2c1nc2c(cc1F)c(=O)c(C(=O)O)cn2C1CC1 (stereo not drawn) | 1.1 |
| O=C(O)c1cn(C2CC2)c2cc(N3CC4CCC3CN4)c(F)cc2c1=O (stereo not drawn) | 0.7 |
| CCN[C@@H]1C[C@H]2CC[C@@H](C1)N2c1c(F)cc2c(=O)c(C(=O)O)cn(C3CC3)c2c1F | 3 |
| O=C(O)c1cn(C2CC2)c2cc(N3CCNCC3)c(F)cc2c1=O [CIPROFLOXACIN] | 0.3 |
